Data set [1] can be described thus: Cytotoxicity against human CEM cells expressing green fluorescent protein assessed as oncytotoxic concentration by MTT assay. The class given is cell-based, CCRF-CEM. As to conditions: read-out: Activity. In short, it runs like this:
(§1)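 MTT cell viability assay in CEM-GFP cells. CC50 is the concentration reducing proliferation by 50%, n = 3. The non-cytotoxic concentration was chosen from these MTT results for the antiviral testing.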
For orientation: Tetrazolium assays rely on reduction of a dye to a coloured formazan, in cell work by metabolically active cells.

Data set [2] relates to Human immunodeficiency virus 1. Description: Antiviral activity against HIV1 NL4.3 infected in human CEM-GFP cells assessed as inhibition p24 antigen production at non cytotoxic concentration after 8 days by ELISA. The class given is functional. The method in brief:
(§2)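 CEM-GFP T cells carry a stably integrated LTR-driven GFP gene that is trans-activated by Tat on infection. Cells were infected with HIV-1 NL4.3 at MOI 0.05 and incubated with compound for up to 8 days post infection. Viral p24 was read by ELISA. Line 2 was tested at each compound's non-cytotoxic concentration. IC50 is 50% protection from virus, n = 3.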
Background: In an ELISA, binding on a coated surface is turned into a signal by an enzyme label.

A short description of data set [3]: Therapeutic index, ratio of CC50 for human CEM cells expressing green fluorescent protein to IC50 for HIV1 NL4.3. The class given is cell-based, CCRF-CEM. The note with it: read-out: TI. The method in brief: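 Therapeutic index is CC50 (MTT proliferation in CEM-GFP cells, n = 3) divided by IC50 (p24 ELISA protection of HIV-1 NL4.3-infected CEM-GFP cells, n = 3).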

Data set [4] is described as follows: Cytotoxicity against human CEM cells expressing green fluorescent protein by MTT assay. The class given is cell-based, CCRF-CEM. The method in brief:
as §1

Data set [5] has as its system Human immunodeficiency virus 1. Description: Antiviral activity against HIV1 NL4.3 infected in human CEM-GFP cells assessed as inhibition p24 antigen production after 8 days by ELISA. The note with it: Human immunodeficiency virus 1, NL4.3, CEM-GFP, 192 h. Type of data set: functional, organism-based. In short, it runs like this: as §2

Each structure is given as a SMILES string. The source made the active and inactive calls. No cut-off for these calls is given here.

These results are taken from ChEMBL document CHEMBL1208742, “Synthesis and evaluation of beta-carboline derivatives as inhibitors of human immunodeficiency virus” (Bioorg Med Chem Lett, 2010).

In the case of `C#CCn1c2ccccc2c2cc(C(=O)N3CCSCC3)nc(C)c21`, in data set [1], the MNTC came out at 21.5 µM. The inhibition result in data set [2] is “inactive”.

Take `COC(=O)c1cc2c([nH]c3ccccc32)c(C)n1`: in data set [1], the MNTC was 4.17 µM. The “inhibition (INH)” value in data set [2] was 21.3%.

Consider `COC(=O)c1cc2c([nH]c3ccccc32)c(C=O)n1`, for which the MNTC in data set [1] worked out at 9.83 µM. Further, the selectivity ratio in data set [3] amounted to 7. Also, in data set [4], it took 20.3 µM to reach half-maximal cytotoxicity (CC50). The IC50 (in general, the concentration needed to halve the response being measured) in data set [5] was found to be 2.9 µM.

Regarding `CC1=NC(C(=O)O)Cc2c1[nH]c1ccccc21` (centres undefined), in data set [1], the MNTC is 17.5 µM. The “inhibition (INH)” value in data set [2] was 16.48%.

In the case of `Cc1cn([C@H]2C[C@H](N=[N+]=[N-])[C@@H](CO)O2)c(=O)[nH]c1=O` [ZIDOVUDINE], the CC50 (commonly the concentration at which the toxic effect on the cells reaches its halfway point) in data set [4] amounted to 23 µM. Further, the IC50 in data set [5] was determined as 1.04 µM.

Turning to `COC(=O)C1Cc2c([nH]c3ccccc23)C(C)=N1` (centres undefined), in data set [1], the MNTC was 18.6 µM. Further, in data set [2], the “inhibition (INH)” value is listed as 17.26%.

On to `Cc1nc(C(=O)N2CCSCC2)cc2c3ccccc3n(Cc3ccc(F)cc3)c12`, for which, in data set [1], the MNTC stood at 23.8 µM. The inhibition result in data set [2] is “inactive”.

`CCn1c2ccccc2c2cc(C(=O)OC)nc(C)c21`: in data set [1], the MNTC came to 3.73 µM. For the same compound, the inhibition result in data set [2] is “inactive”.

In the case of `CCCCn1c2ccccc2c2cc(C(=O)N3CCSCC3)nc(C)c21`, in data set [1], the MNTC was 1.36 µM. The inhibition entry in data set [2] was “inactive”.

Consider `CCCCn1c2c(c3ccccc31)CC(CCCC)(C(=O)OC)N=C2C` (centres undefined), for which, in data set [1], the MNTC was determined as 14.1 µM. Moreover, the inhibition result in data set [2] is “inactive”.

On to `Cc1nc(C(=O)N2CCOCC2)cc2c1[nH]c1ccccc12`, for which the MNTC in data set [1] turned out to be 27.1 µM. In addition, the inhibition result in data set [2] is “inactive”.

With `CCCCC1(C(=O)OC)Cc2c([nH]c3ccccc23)C(C)=N1` (centres undefined), in data set [1], the MNTC worked out at 8.39 µM. The “inhibition (INH)” value in data set [2] amounted to 12.17%.

For `Cc1nc(C(=O)N2CCSCC2)cc2c3ccccc3n(Cc3ccccc3)c12`, the MNTC in data set [1] amounted to 6.22 µM. Further, in data set [2], the inhibition result was “inactive”.

In the case of `CC(C)=CCn1c2ccccc2c2cc(C(=O)N3CCSCC3)nc(C)c21`, in data set [1], the MNTC was 19.8 µM. Further, the inhibition result in data set [2] was “inactive”.

On to `COC(=O)c1cc2c3ccccc3n(C)c2c(C)n1`, for which the MNTC in data set [1] worked out at 19.7 µM. In data set [2], the inhibition result was “inactive”.

As to `CCCCn1c2ccccc2c2cc(C(=O)OC)nc(C)c21`, the MNTC in data set [1] came to 1.69 µM. Besides, the inhibition entry in data set [2] was “inactive”.

Consider `COC(=O)c1cc2c3ccccc3n(Cc3ccccc3)c2c(C)n1`, for which, in data set [1], the MNTC worked out at 15.1 µM. Besides, the inhibition result in data set [2] was “inactive”.

With `CCCn1c2ccccc2c2cc(C(=O)OC)nc(C)c21`, the MNTC in data set [1] was 3.54 µM. The inhibition result in data set [2] was “inactive”.

`Cc1nc(C(=O)N2CCCCC2)cc2c1[nH]c1ccccc12`: the MNTC in data set [1] is 1.71 µM. The inhibition entry in data set [2] was “inactive”.

Regarding `COC(=O)c1cc2c3ccccc3n3c(=O)ccc(n1)c23`, the MNTC in data set [1] was 3.59 µM. Also, the inhibition result in data set [2] was “inactive”.

Consider `Cc1nc(C(=O)N2CCSCC2)cc2c1[nH]c1ccccc12`, for which, in data set [1], the MNTC is 1.61 µM. In data set [2], the “inhibition (INH)” value was 16.9%.
